The source made the active and inactive calls.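 Rule for the calls, unless noted: active = inhibition of the reporter signal at or above 50%; inactive = inhibition below 50%.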
Legend:
[1] = inhibitors of TNFa-induced NFkB p65 translocation, primary screen, imaging, HUVEC, MLSMR starter and 10KST1 sets (AID 438;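 active = inhibition above 20% together with a positive visual image hit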;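 note: compound added about 3h40 before a 20 min TNFalpha stimulation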;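 for inhibition: signal is the nuclear over cytoplasmic p65 intensity ratio per well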); conditions: HUVEC TNFa-induced p65 nuclear translocation; cell count: measured here: nuclei count (cytotoxicity indicator), at 2.08 µM; inhibition: at 2 µM, stronger effect = higher value, 0% TNFa-plus-vehicle, 100% no-TNFa wells
[2] = reduction of polyQ htt aggregates in cells – imaging, exon1htt(103Q)mCFP cells, high-content imaging, primary screen (AID 483;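 active = visual image review flags a hit and inhibition of aggregation exceeds 20%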;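 note: compound exposure lasted 3 days before fixation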;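 for nuclei count: percent of the per-plate median nuclei count of sample wells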); conditions: exon1htt(103Q)mCFP cell line, aggregate imaging, at 2 µM; inhibition of aggregation: stronger effect = higher value; nuclei count: measured here: cell count, toxicity
[3] = endothelial E-selectin expression blockers – imaging, HUVEC, immunofluorescence, MLSMR starter and 10KST1 sets, primary screen (AID 487;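 active = visually confirmed hit in the image check and inhibition above 20%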;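 for inhibition: signal is fraction of cell area covered by stained E-selectin grains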;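 for nuclei count: 100% = median nuclei count of all wells on the same plate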); conditions: HUVEC TNFalpha-induced E-selectin immunofluorescence imaging, at 2 µM; inhibition: stronger effect = higher value; nuclei count: measured here: cell number, toxicity
[4] = target: Voltage-gated potassium channel subunit beta-2 (Rattus norvegicus) (UniProt P62483); assay: inhibitors of rat Kvbeta2 reductase activity – biochemical, NADPH fluorescence, primary screen (AID 622;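 active = fluorescence slope higher than the sample average by over 3 SD, cut at about -0.22 in these data, passing the limit was not always enough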;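 note: slope of raw intensity against log time taken from 70 to 1610 s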); conditions: recombinant KvBeta, 4-cyanobenzaldehyde reduction, at 10 µM, stronger effect = higher value
Voltage-gated potassium channel subunit beta-2 (Rattus norvegicus), sequence (P62483 whole entry, looked up): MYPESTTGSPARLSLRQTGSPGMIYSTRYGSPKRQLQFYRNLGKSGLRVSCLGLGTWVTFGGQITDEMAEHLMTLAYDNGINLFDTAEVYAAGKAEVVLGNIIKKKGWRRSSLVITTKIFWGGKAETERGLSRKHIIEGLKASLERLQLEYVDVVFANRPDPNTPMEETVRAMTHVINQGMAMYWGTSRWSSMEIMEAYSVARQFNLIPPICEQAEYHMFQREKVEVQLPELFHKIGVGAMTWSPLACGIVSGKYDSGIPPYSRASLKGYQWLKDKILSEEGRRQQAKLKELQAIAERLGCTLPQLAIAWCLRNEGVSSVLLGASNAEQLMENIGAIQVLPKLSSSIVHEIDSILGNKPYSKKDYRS

[5] = target: Voltage-gated potassium channel subunit beta-2 (Rattus norvegicus) (UniProt P62483); assay: enhancers of rat Kvbeta2 NADPH turnover – biochemical, NADPH fluorescence, primary screen (AID 623;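 active = NADPH fluorescence slope more negative than the mean of all samples by about 3 SD, 99.7% confidence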;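 note: fluorescence intensity change per second fitted from 20 to 320 s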); conditions: Recombinant KvBeta, NADPH fluorescence decrease slope, 10 min; at 10 µM; stronger effect = lower value
[6] = target: Muscarinic acetylcholine receptor M4 (Homo sapiens) (UniProt P08173); assay: M4-linked GIRK flux change, two-sided – cell-based, HEK293 M4/GIRK, thallium flux, BTC-AM, M4 allosteric agonist project, primary screen (AID 625;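 active = fluorescence slope after compound addition differing from the mean of all tested samples at 99.7% confidence, mostly higher but some lower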;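 note: thallium influx through GIRK channels coupled to M4 in HEK293 cells with BTC-AM dye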); conditions: at 10 µM, actives lie on both sides
Muscarinic acetylcholine receptor M4 (Homo sapiens), sequence (P08173 whole entry, looked up): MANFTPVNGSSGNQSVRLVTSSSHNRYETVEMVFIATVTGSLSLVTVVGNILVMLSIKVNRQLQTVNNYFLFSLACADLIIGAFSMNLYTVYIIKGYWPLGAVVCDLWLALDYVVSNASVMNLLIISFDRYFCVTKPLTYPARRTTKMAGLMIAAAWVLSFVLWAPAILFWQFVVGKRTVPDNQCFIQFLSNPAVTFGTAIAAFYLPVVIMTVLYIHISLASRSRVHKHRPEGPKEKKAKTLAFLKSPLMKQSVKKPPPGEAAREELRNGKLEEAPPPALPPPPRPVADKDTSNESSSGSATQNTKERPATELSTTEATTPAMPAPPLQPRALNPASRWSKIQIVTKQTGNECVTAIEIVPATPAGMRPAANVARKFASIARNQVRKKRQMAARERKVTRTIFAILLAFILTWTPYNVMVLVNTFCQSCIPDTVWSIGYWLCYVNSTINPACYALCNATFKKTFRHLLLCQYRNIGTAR
Procedure, shortened: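 assay system = HEK293 cells with M4 receptor and GIRK channels | medium = pH 7.3 thallium assay buffer | doses = 10 µM final, single point | timing = cells overnight at 37 °C, BTC-AM loading 1 h, reads 2 min total | signal = BTC-AM fluorescence, 1 Hz kinetic reads | read-out = post-addition slope, 15–24 s, of baseline-normalized fluorescence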

[7] = blockers of RIG-like receptor reporter activation – cell-based, Sendai virus stimulus, luciferase, 10K MLSCN set, TLR/RLR signaling modifier project, primary screen (AID 602276;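 active = inhibition at or above 50% at 10 µM; inactive = inhibition below 50%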;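 note: firefly luciferase from ISG56 promoter only with Renilla not read in this screen; 0% = Sendai virus plus DMSO and 100% = medium plus DMSO without virus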); conditions: HEK293 RL24 IRF3 luciferase reporter, at 10 µM, stronger effect = higher value
[8] = TLR3 IRF3 reporter activation blockers – cell-based, poly I:C stimulus, luciferase, 10K MLSCN set, primary screen (AID 602277); conditions: HEK293-TLR3 RL24 IRF3 luciferase reporter, at 10 µM, stronger effect = higher value

| Compound | cell count [1] | inhibition [1] | inhibition of aggregation [2] | nuclei count [2] [%] | inhibition [3] | nuclei count [3] [%] | fluorescence slope [4] | NADPH fluorescence slope [5] | fluorescence slope [6] | inhibition [7] | inhibition [8] |
| --- | --- | --- | --- | --- | --- | --- | --- | --- | --- | --- | --- |
| C=CCOC(=O)C(C#N)c1nc2ccccc2nc1N1CCN(Cc2ccccc2)CC1 (stereo not drawn) | 469 | -5.7% (inactive) | -12.3% (inactive) | 94.6 | -69.4% (inactive) | 181 | -0.402 (inactive) | 6.8e-05 (inactive) | 0.0023 (inactive) | 10.9% (inactive) | 18.7% (inactive) |
| CCOC(=O)N1CCN(C(=O)c2ccc(N3C(=O)CCC3=O)cc2)CC1 | 503 | -1.2% (inactive) | 0.2% (inactive) | 108 | 15.8% (inactive) | 68.3 | -0.266 (inactive) | -2.7e-05 (inactive) | 0.00679 (inactive) | -5.15% (inactive) | 18.1% (inactive) |
| COC(=O)COc1ccc(S(=O)(=O)NCCC2=CCCCC2)cc1 | 515 | -0.5% (inactive) | 29% (inactive) | 79.1 | -31.4% (inactive) | 107 | -0.544 (inactive) | -2.1e-05 (inactive) | 0.00377 (inactive) | 15.8% (inactive) | 20.7% (inactive) |
| COCCCn1c(SCC(=O)N2CCc3ccccc32)nnc1-c1ccoc1C | 238 | -3.2% (inactive) | 2.7% (inactive) | 56.1 | 42.5% (inactive) | 56.1 | -0.548 (inactive) | -5.6e-05 (inactive) | 0.00429 (inactive) | 20.2% (inactive) | 19.6% (inactive) |
| O=C(C1CCC1)N1CCc2cc(S(=O)(=O)N3CCc4ccccc4C3)ccc21 | 299 | 0% (inactive) | 8.8% (inactive) | 113 | -0.1% (inactive) | 118 | -0.411 (inactive) | 7.8e-05 (inactive) | 0.00795 (inactive) | -7.83% (inactive) | 4.09% (inactive) |
| O=C(OCc1nnc(-c2ccccc2)o1)c1ccc(S(=O)(=O)NCc2ccco2)cc1 | 722 | -8.9% (inactive) | -17.9% (inactive) | 89.7 | -51.8% (inactive) | 113 | -0.458 (inactive) | -0.000324 (inactive) | 0.00635 (inactive) | -7.1% (inactive) | 2.67% (inactive) |
| CSc1nc(N2CCOCC2)c2c(c1C#N)CCCCC2 | 690 | -11.9% (inactive) | -18.9% (inactive) | 117 | -4.6% (inactive) | 111 | -0.579 (inactive) | 2.1e-05 (inactive) | 0.00519 (inactive) | 23% (inactive) | 27.5% (inactive) |
| S=c1nc(C2CC2)[nH]c2ccccc12 | 469 | 0.8% (inactive) | -8.3% (inactive) | 106 | -99% (inactive) | 118 | -0.49 (inactive) | -4.4e-05 (inactive) | 0.0139 (active) | 19% (inactive) | 20.9% (inactive) |
| Cc1nc2nc(SCC(=O)NCc3ccco3)nn2c(C)c1Cc1ccccc1 | 457 | 1.4% (inactive) | -6.7% (inactive) | 112 | -10.5% (inactive) | 126 | -0.353 (inactive) | -2.9e-05 (inactive) | 0.0066 (inactive) | -7.73% (inactive) | 0.532% (inactive) |
| Cc1ccc(C2C(C#N)=C(N)Oc3cc4c(cc32)OCO4)cc1 (stereo not drawn) | 373 | -5.8% (inactive) | 32.6% (inactive) | 69.9 | 22.1% (inactive) | 104 | -0.541 (inactive) | -3.6e-05 (inactive) | 0.00467 (inactive) | 24.6% (inactive) | 45.5% (inactive) |
| O=C(Nc1cccnc1)Nc1ccc2c(c1)OCO2 | 420 | 0.8% (inactive) | -14.9% (inactive) | 121 | 6% (inactive) | 51.1 | -0.418 (inactive) | 6.4e-06 (inactive) | 0.00717 (inactive) | -19.2% (inactive) | -53.4% (inactive) |
| CC1CN(c2nc3ccccn3c(=O)c2/C=C(\C#N)S(=O)(=O)c2ccccc2)CC(C)O1 (stereo not drawn) | 570 | 8.1% (inactive) | 3.6% (inactive) | 98.6 | 56.6% (inactive) | 104 | -0.513 (inactive) | -0.000138 (inactive) | 0.00288 (inactive) | -1.56% (inactive) | -21.6% (inactive) |
| COCCCNC(=O)CC(NS(=O)(=O)c1ccc(Cl)cc1)c1ccco1 (stereo not drawn) | 402 | 0.3% (inactive) | -20.4% (inactive) | 112 | -62.8% (inactive) | 121 | -0.541 (inactive) | -4.5e-05 (inactive) | 0.00644 (inactive) | 11.7% (inactive) | 20.4% (inactive) |
| ON1C2CCCCC2N(O)C1c1c(F)c(F)c(F)c(F)c1F (stereo not drawn) | 431 | 4.1% (inactive) | -6.9% (inactive) | 105 | -53.7% (inactive) | 102 | -0.546 (inactive) | -2.9e-05 (inactive) | 0.00415 (inactive) | 15.7% (inactive) | 22% (inactive) |
| O=C(COc1ccc(Cl)cc1)Nc1ncccn1 | 436 | -3.8% (inactive) | 4.3% (inactive) | 98.6 | -12.3% (inactive) | 87.1 | -0.456 (inactive) | -7.3e-05 (inactive) | 0.00491 (inactive) | 14.4% (inactive) | -0.516% (inactive) |
| CC1CCN(C(=O)CSc2nnc(-c3cccnc3)n2C2CCCCC2)CC1 | 463 | -5.1% (inactive) | 6.5% (inactive) | 121 | -34.6% (inactive) | 134 | -0.471 (inactive) | -2.5e-05 (inactive) | 0.00469 (inactive) | 18.4% (inactive) | 16.9% (inactive) |
| COc1cc2nc(C3CCC3)n(NC(=O)C3CCCC(OC)C3)c(=O)c2cc1OC (stereo not drawn) | 609 | -8.8% (inactive) | -18% (inactive) | 106 | -30.3% (inactive) | 107 | -0.266 (inactive) | -1.2e-05 (inactive) | 0.00583 (inactive) | 15.8% (inactive) | 9.02% (inactive) |
| CC(=O)SCC(=O)N=c1sc2cc(F)ccc2n1C | 491 | 1.1% (inactive) | -2.8% (inactive) | 91.7 | 3.4% (inactive) | 104 | -0.493 (inactive) | 4.8e-06 (inactive) | 0.00565 (inactive) | 3.65% (inactive) | 2.45% (inactive) |
| CCN1CCN(c2c(Cl)cccc2NC(=O)c2ccc3c(c2)OCCO3)CC1 | 505 | 2.1% (inactive) | -4.5% (inactive) | 111 | -82.8% (inactive) | 216 | -0.264 (inactive) | -8.8e-06 (inactive) | 0.0079 (inactive) | 10.2% (inactive) | 18.4% (inactive) |
| O=C(NC1CCCC1)c1c[nH]c2ccc(F)cc2c1=O | 442 | -4% (inactive) | -14.3% (inactive) | 118 | -16% (inactive) | 104 | -0.266 (inactive) | -1.4e-05 (inactive) | 0.00803 (inactive) | -2.78% (inactive) | -20.3% (inactive) |
| CS(=O)(=O)N(CC(=O)NCc1ccccn1)c1ccc2c(c1)OCCO2 | 755 | -7.5% (inactive) | 13% (inactive) | 101 | 26% (inactive) | 78.9 | -0.515 (inactive) | -4.7e-06 (inactive) | 0.00626 (inactive) | 14.9% (inactive) | 15.8% (inactive) |
| CCOc1ccc(-n2c(C)nc3c(cnn3-c3ccc(Cl)cc3)c2=O)cc1 | 238 | -9% (inactive) | -23.6% (inactive) | 96.9 | 2.1% (inactive) | 109 | -0.58 (inactive) | -4.1e-06 (inactive) | 0.00771 (inactive) | -2.74% (inactive) | -8.54% (inactive) |
| O=c1c2c3nc4ccccc4nc3n(CC3CCCO3)c2ncn1CCc1ccccc1 (stereo not drawn) | 440 | -3.2% (inactive) | -0.4% (inactive) | 116 | -90.8% (inactive) | 107 | -0.378 (inactive) | -1.1e-05 (inactive) | 0.00514 (inactive) | 12.8% (inactive) | 19.1% (inactive) |
| COC(=O)CN1C(=O)C2(C(C#N)=C(N)Oc3c2c(C)nn3-c2ccccc2)c2ccccc21 (stereo not drawn) | 668 | -24.1% (inactive) | 5% (inactive) | 97.4 | 18.6% (inactive) | 97.4 | -0.475 (inactive) | -6.6e-05 (inactive) | 0.0047 (inactive) | 16.1% (inactive) | 19.7% (inactive) |
| Cn1c2c(c(=O)[nH]c1=O)C(NC(=O)c1ccco1)(C(F)(F)F)C(=O)N2 (stereo not drawn) | 618 | 8.2% (inactive) | -9.2% (inactive) | 108 | -95% (inactive) | 135 | -0.542 (inactive) | -6.4e-05 (inactive) | 0.00391 (inactive) | -2.84% (inactive) | 6.27% (inactive) |
| CC(NC(=O)CSc1n[nH]c(=O)n1C1CC1)C12CC3CC(CC(C3)C1)C2 (stereo not drawn) | 563 | -23% (inactive) | -6.1% (inactive) | 101 | -5.1% (inactive) | 110 | -0.378 (inactive) | 8.6e-05 (inactive) | 0.00652 (inactive) | 7.91% (inactive) | 23.3% (inactive) |
| O=c1c(F)cn(C2CCCO2)c(=O)n1Cc1c(F)cccc1Cl (stereo not drawn) | 738 | -7.1% (inactive) | -9.4% (inactive) | 103 | -114% (inactive) | 140 | -0.549 (inactive) | -1.3e-05 (inactive) | 0.00479 (inactive) | 5.15% (inactive) | 13.2% (inactive) |
| Cc1ccc2c(c1)c1c(n2CC(O)Cn2c(C)nc3ccccc32)/C(=N\O)CCC1 (stereo not drawn) | 459 | 2.7% (inactive) | -25.1% (inactive) | 14.1 | -15.9% (inactive) | 103 | -0.433 (inactive) | 9.2e-05 (inactive) | 0.00656 (inactive) | 7.68% (inactive) | -1.8% (inactive) |

Source: PubChem BioAssay
